One data set relates to Entamoeba histolytica. Nature of the data set: Antiamoebic activity against Entamoeba histolytica HM-1:IMSS trophozoites after 72 hrs by eosin staining based microdilution method. It counts as functional. The method in brief:
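Trophozoites grown in Diamond TYIS-33 medium. Compounds in DMSO, 1 mg/mL stock, two-fold serial dilutions. 1.7 x 10⁴ organisms/well, plate gassed with nitrogen 10 min, 37 °C for 72 h. Wells washed with 0.9% NaCl, fixed with methanol, stained with 0.5% eosin for 15 min, dye released with 0.1 N NaOH, OD 490 nm. IC50 from linear regression of % inhibition vs log dose. Triplicate wells, repeated thrice.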

The nature of data set [1]: Inhibition of Entamoeba histolytica O-acetyl-L-serine sulfohydrolase preincubated with enzyme followed by TNB substrate addition measured after 30 mins by UV-Visible spectrophotometric method. The settings on record: in the assay text read “OAS substrate” for “TNB substrate”. Put shortly: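 Recombinant EhOASS (90 μg) in 100 mM HEPES pH 7.0 with […], inhibitor 0.25–500 μM, preincubated 30 min at room temperature. Reaction started with O-acetyl-L-serine. TNB disappearance followed at 412 nm. % decrease in activity taken relative to the uninhibited reaction. IC50 from % inhibition vs log inhibitor concentration.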

A further data set addresses T1, Thioredoxin reductase (Entamoeba histolytica, UniProt C4LW95).
T1 sequence (C4LW95 whole entry): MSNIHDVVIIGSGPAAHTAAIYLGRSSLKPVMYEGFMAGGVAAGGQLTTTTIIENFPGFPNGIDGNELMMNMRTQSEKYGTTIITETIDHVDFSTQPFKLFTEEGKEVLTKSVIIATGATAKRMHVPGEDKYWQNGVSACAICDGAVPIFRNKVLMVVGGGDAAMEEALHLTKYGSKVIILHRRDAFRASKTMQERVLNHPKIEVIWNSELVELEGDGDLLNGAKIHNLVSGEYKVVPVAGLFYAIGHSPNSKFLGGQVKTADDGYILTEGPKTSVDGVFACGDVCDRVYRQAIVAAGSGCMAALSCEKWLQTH
Nature of the data set: Inhibition of Entamoeba histolytica thioredoxin reductase.

Data set [2] is described as follows: Cytotoxicity against CHO cells assessed as reduction in cell viability after 48 hrs by MTT assay. The settings on record: for IC50 at 48 h: Chinese hamster, CHO cells; for Activity: chinese hamster, cho, 48 h. Format: toxicity, cell-based, Cricetulus griseus. The method in brief: (§1)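 Chinese hamster ovary cells in RPMI with 10% FBS and 1% penicillin-streptomycin-neomycin. 5,000 cells/well, in triplicate, exposed to compound or vehicle DMSO at 37 °C, 5% CO2 for 48 h or 72 h. MTT (5 mg/mL in PBS) added for 4 h, formazan dissolved in DMSO, absorbance at 570 nm. Viability expressed as % of DMSO control.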

The nature of data set [3]: Cytotoxicity against CHO cells assessed as reduction in cell viability after 72 hrs by MTT assay. To be noted: for IC50 at 72 h: Chinese hamster, CHO cells; for Activity: chinese hamster, cho, 72 h. Format: toxicity, cell-based, Cricetulus griseus. The method in brief:
as §1
On the technique in general: Tetrazolium assays rely on reduction of a dye to a coloured formazan, in cell work by metabolically active cells.

Data set [4] can be described thus: Cytotoxicity against CHO cells assessed as reduction in cell viability at 100 uM after 48 hrs by MTT assay. Format: toxicity, cell-based, Cricetulus griseus. The settings on record: chinese hamster. The method in brief:
as §1

Data set [5] can be described thus: Cytotoxicity against CHO cells assessed as reduction in cell viability at 2.5 to 50 uM after 48 hrs by MTT assay. Format: toxicity, cell-based, Cricetulus griseus. To be noted: chinese hamster. Put shortly: as §1
Data set [6] in a line: Cytotoxicity against CHO cells assessed as reduction in cell viability at 2.5 to 25 uM after 72 hrs by MTT assay. Format: toxicity, cell-based, Cricetulus griseus. The settings on record: chinese hamster. The method in brief: as §1
A short description of data set [7]: Cytotoxicity against CHO cells assessed as reduction in cell viability at 50 uM after 72 hrs by MTT assay. Format: toxicity, cell-based, Cricetulus griseus. The settings on record: chinese hamster. The method in brief: as §1

`S=C(NCc1ccco1)Nc1ccccc1` came in with an IC50 in the data set with Entamoeba histolytica of 8.22 µM.

In the case of `O=C1/C(=C/c2ccc3c(c2)OCO3)S/C(=N\c2ccccc2)N1Cc1ccco1`, the results for the inhibitory constant (Ki) (in data set [1]; on Thioredoxin reductase) were 343 µM and 27 µM, respectively. Also, half-maximal inhibition with Entamoeba histolytica (IC50) was put at 2.97 µM.

For the molecule `CCOc1ccc(/C=C2\S/C(=N\c3ccccc3)N(Cc3ccco3)C2=O)cc1`, the Ki in [1] was found to be 149 µM; at Thioredoxin reductase, 4.66 µM. In the data set with Entamoeba histolytica, it took 2.03 µM to reach half-maximal inhibition (IC50).

As for `COc1ccc(/C=C2\S/C(=N\c3ccccc3)N(Cc3ccco3)C2=O)cc1OC`, the IC50 at 48 h in [2] was greater than 400 µM. The Activity entry in data set [2] was “Dose-dependent effect”; in [3] it was “Dose-dependent effect”; in data set [4] it was “Non-Toxic”; in data set [5], “Non-Toxic”; in data set [6], “Non-Toxic”; in data set [7], “Non-Toxic”. For the same molecule, the IC50 at 72 h in data set [3] is greater than 250 µM. Further, the inhibition constant (Ki) at Thioredoxin reductase was 0.68 µM. This molecule returned a concentration for half-maximal inhibition (IC50) with Entamoeba histolytica of 0.47 µM.

In turn, `O=C(CSc1nc(O)cc(=O)[nH]1)c1c[nH]c2ccccc12` yielded an inhibitory constant (Ki) in data set [1] of 25.6 µM.

As to `O=C1/C(=C/c2ccccn2)S/C(=N\c2ccccc2)N1Cc1ccco1`, the IC50 at 48 h in data set [2] is greater than 400 µM. The Activity result in data set [2] is on record as “Dose-dependent effect”; in data set [3] it was “Dose-dependent effect”; in data set [4] it was “Non-Toxic”; in data set [5], “Non-Toxic”; in data set [6], “Non-Toxic”; in [7], “Non-Toxic”. The IC50 at 72 h in data set [3] is greater than 250 µM. The same molecule displayed an inhibition constant Ki on Thioredoxin reductase of 0.39 µM. Moreover, inhibition with Entamoeba histolytica was half-maximal at 0.27 µM (IC50).

In the case of `Cc1ccc(/C=C2\S/C(=N\c3ccccc3)N(Cc3ccco3)C2=O)cc1`, the IC50 at 48 h in data set [2] came out at 421 µM. The Activity result is “Dose-dependent effect” in data set [2], “Dose-dependent effect” in data set [3], “Non-Toxic” in [5] and “Non-Toxic” in data set [6]. Moreover, the IC50 at 72 h in data set [3] is 185 µM. Also, the affinity at Thioredoxin reductase corresponds to a Ki of 2.82 µM. This molecule gave an IC50 in the data set on Entamoeba histolytica of 1.48 µM.

On to `COc1ccc(/C=C2\S/C(=N\c3ccccc3)N(Cc3ccco3)C2=O)cc1`, for which the IC50 at 48 h in data set [2] is greater than 400 µM. In addition, the Activity entry is recorded as “Dose-dependent effect” in [2], “Dose-dependent effect” in [3], “Non-Toxic” in [5] and “Non-Toxic” in [6]. In addition, the IC50 at 72 h in data set [3] was greater than 250 µM. At Thioredoxin reductase, the affinity, expressed as Ki, was 2.07 µM. Also, in the data set on Entamoeba histolytica, the half-inhibitory concentration (IC50) worked out at 1.35 µM.

With `O=C1CS/C(=N\c2ccccc2)N1Cc1ccco1`, the inhibition constant (Ki) in data set [1] was 2240 µM; at Thioredoxin reductase, 337 µM. The molecule also came in with a concentration for half-maximal inhibition (IC50) in the data set with Entamoeba histolytica of 3.57 µM.

As for `O=C1/C(=C/c2ccccc2)S/C(=N\c2ccccc2)N1Cc1ccco1`, the results for the Ki (in data set [1]; on Thioredoxin reductase) were 58 µM and 10.9 µM, respectively. In the data set with Entamoeba histolytica, this molecule gave a half-maximal inhibitory concentration (IC50) of 2.25 µM.

On to `COc1cc(/C=C2\S/C(=N\c3ccccc3)N(Cc3ccco3)C2=O)cc(OC)c1OC`, for which the concentration for half-maximal inhibition (IC50) at 48 h in data set [2] is greater than 400 µM. Besides, the Activity entry in [2] is reported as “Dose-dependent effect”; in data set [3] it was “Dose-dependent effect”; in [5], “Non-Toxic”; in data set [6], “Non-Toxic”. In addition, the half-inhibitory concentration (IC50) at 72 h in data set [3] is greater than 250 µM. Further, affinity at Thioredoxin reductase was put at a Ki of 1.05 µM. For the same molecule, in the data set with Entamoeba histolytica, inhibition was half-maximal at 1.24 µM (IC50).

Consider `O=C1/C(=C/c2ccc([N+](=O)[O-])cc2)S/C(=N\c2ccccc2)N1Cc1ccco1`, for which the inhibition constant (Ki) in data set [1] was 98.6 µM; on Thioredoxin reductase it was 16.1 µM. The IC50 with Entamoeba histolytica was 2.87 µM.

Turning to `CC(C)Oc1ccc(/C=C2\S/C(=N\c3ccccc3)N(Cc3ccco3)C2=O)cc1`, the Ki in [1] turned out to be 54.8 µM; at Thioredoxin reductase, 5.68 µM. The same molecule came in with a concentration for half-maximal inhibition (IC50) in the data set with Entamoeba histolytica of 2.2 µM.

Take `COc1ccc(OC)c(/C=C2\S/C(=N\c3ccccc3)N(Cc3ccco3)C2=O)c1`: in data set [2], the IC50 at 48 h is greater than 400 µM. Also, the Activity result in data set [2] is “Dose-dependent effect”; in [3], “Dose-dependent effect”; in data set [4] it was “Non-Toxic”; in data set [5], “Non-Toxic”; in [6] it was “Non-Toxic”; in data set [7] it was “Non-Toxic”. Moreover, the 50% inhibitory concentration (IC50) at 72 h in data set [3] is greater than 250 µM. Also, the affinity on Thioredoxin reductase corresponds to a Ki of 0.69 µM. This molecule also came in with an IC50 in the data set on Entamoeba histolytica of 0.67 µM.

On to `O=C1/C(=C/c2ccc(Cl)cc2)S/C(=N\c2ccccc2)N1Cc1ccco1`, for which the inhibitory constant (Ki) is 84.3 µM in data set [1] and 6.23 µM at Thioredoxin reductase. This molecule also yielded an IC50 in the data set with Entamoeba histolytica of 2.33 µM.

For `O=C1/C(=C/c2ccc(O)cc2)S/C(=N\c2ccccc2)N1Cc1ccco1`, the IC50 at 48 h in data set [2] amounted to 400 µM. Further, the Activity result in [2] was “Dose-dependent effect”; in data set [3], “Dose-dependent effect”; in data set [5] it was “Non-Toxic”; in data set [6], “Non-Toxic”. The half-maximal inhibitory concentration (IC50) at 72 h in data set [3] is greater than 250 µM. On Thioredoxin reductase, this molecule returned a Ki of 0.73 µM. Inhibition in the data set on Entamoeba histolytica was half-maximal at 1.04 µM (IC50).

On to `O=C1/C(=C/c2cccc([N+](=O)[O-])c2)S/C(=N\c2ccccc2)N1Cc1ccco1`, for which the inhibition constant Ki in data set [1] amounted to 46.8 µM; on Thioredoxin reductase it was 3.56 µM. In the data set on Entamoeba histolytica, the half-maximal inhibitory concentration (IC50) was determined as 1.95 µM.

As to `O=C1/C(=C/c2cccc(Cl)c2)S/C(=N\c2ccccc2)N1Cc1ccco1`, the inhibition constant Ki in [1] was 45.8 µM; on Thioredoxin reductase, 3.16 µM. The molecule also came in with a half-inhibitory concentration (IC50) with Entamoeba histolytica of 1.95 µM.

`Cc1ncc([N+](=O)[O-])n1CCn1cc(-c2ccccn2)nn1` returned an inhibition constant Ki on Thioredoxin reductase of 2.88 µM.

`Cc1ncc([N+](=O)[O-])n1CCO` [METRONIDAZOLE]: in data set [2], the IC50 at 48 h is greater than 400 µM. Moreover, in data set [3], the 50% inhibitory concentration (IC50) at 72 h was 280 µM. The results for the Ki (in data set [1]; on Thioredoxin reductase) were 42.6 µM and 3.3 µM, respectively. Further, the Activity entry in data set [5] and in data set [6] was “Non-Toxic” in each case.

The term IC50 denotes the concentration at which inhibition is half-maximal. The term Ki denotes the dissociation constant of the complex between target and ligand, obtained from inhibition or displacement.

Source of the values: ChEMBL document CHEMBL3871276, “Synthesis, antiamoebic and molecular docking studies of furan-thiazolidinone hybrids” (Eur J Med Chem, 2016).
